From paper PMC7152711 (EBioMedicine, 2020)
Where two headings read alike, the source gives them in different places.

How the values were obtained:
[1] = Tolerability, body weight and blood parameters, oral study; type: in vivo, mice
Outline: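 In the oral study, infected BALB/c mice (n = 10 per group) were gavaged daily for 30 days with test compound in water, albendazole in 0.5% carboxymethyl cellulose, or water alone. Mice were monitored for morbidity signs and behaviour. Two weeks after treatment, plasma was collected, and body, liver, kidney and thymus weights were recorded.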

[2] = system: E. granulosus ss protoscoleces (PSCs); assay: E. granulosus ss PSC killing assay; type: cell-based, Echinococcus granulosus sensu stricto; conditions: Echinococcus granulosus, 24 h, read-out: LC50 (protoscolicidal activity)
Outline: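 Protoscoleces were aspirated from cysts in naturally infected sheep livers and cultured by a prior method. Wells held 200 PSCs; test compound from a 10× aqueous stock, final 34–114 μM; medium-only control. Incubation was 24 h at 37 °C, 5% CO2. Viability: 0.1% methylene blue for 5 min, with blue PSCs scored dead under an inverted microscope. Triplicate; LC50 by nonlinear regression.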

[3] = system: E. granulosus ss cysts; assay: In vivo efficacy, oral administration, secondarily infected mice; design: species or system Echinococcus granulosus sensu stricto
Outline: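 Microcyst-infected female BALB/c mice (3 months post-infection), 10 per group, were gavaged once daily for 30 days with 0.2 ml. Test compound 57 mg/kg was given in deionised water, albendazole 50 mg/kg in 0.5% carboxymethyl cellulose, and controls received deionised water. Necropsy 2 weeks post-treatment. Cysts were weighed and scored alive or dead by morphological type. One-way ANOVA or Kruskal-Wallis test.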

[4] = system: cystic echinococcosis; conditions: clinical study ref 5; cited from earlier work
[5] = system: E. granulosus ss cysts; assay: Transmission electron microscopy of cysts from treated mice; type: in vivo, Echinococcus granulosus sensu stricto
Outline: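 Cysts came from infected BALB/c mice given test compound at 57 mg/kg, either i.p. once daily for 3 days or by gavage daily for 30 days, and from albendazole-treated (50 mg/kg p.o.) and untreated mice. Cyst ultrastructure was examined by transmission electron microscopy, covering the laminated layer, tegument, germinal layer and microtriches.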

[6] = system: E. granulosus ss PSCs; assay: TUNEL assay in PSCs; type: cell-based; conditions: 100 µM, 24 h
[7] = target: T1, E. granulosus ss topoisomerase I (Egtopo I) (Echinococcus granulosus, UniProt W6UT38); assay: Egtopo I-mediated DNA relaxation assay; type: biochemical, Echinococcus granulosus sensu stricto; conditions: read-out: IC50 Egtopo I activity; relaxation of supercoiled pBR322, 30 min 37 °C
T1 sequence (W6UT38 1-621): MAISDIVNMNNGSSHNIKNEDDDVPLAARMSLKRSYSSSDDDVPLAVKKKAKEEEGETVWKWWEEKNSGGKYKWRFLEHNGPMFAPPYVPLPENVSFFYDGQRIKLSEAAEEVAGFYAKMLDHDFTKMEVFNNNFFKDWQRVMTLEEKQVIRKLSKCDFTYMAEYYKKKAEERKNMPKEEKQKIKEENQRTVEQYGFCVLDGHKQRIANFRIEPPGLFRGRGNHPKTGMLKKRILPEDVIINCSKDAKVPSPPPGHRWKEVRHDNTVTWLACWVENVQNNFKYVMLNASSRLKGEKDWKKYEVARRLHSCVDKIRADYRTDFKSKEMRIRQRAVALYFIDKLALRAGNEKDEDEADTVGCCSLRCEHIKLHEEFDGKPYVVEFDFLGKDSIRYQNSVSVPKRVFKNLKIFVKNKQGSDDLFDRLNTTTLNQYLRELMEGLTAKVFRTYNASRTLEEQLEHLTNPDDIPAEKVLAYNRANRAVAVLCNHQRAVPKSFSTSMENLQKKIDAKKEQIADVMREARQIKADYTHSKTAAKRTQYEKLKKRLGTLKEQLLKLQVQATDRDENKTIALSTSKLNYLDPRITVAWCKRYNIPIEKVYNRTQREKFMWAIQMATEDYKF
Outline: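 Kit-based relaxation assay with pBR322 (200 ng), Egtopo I (300 ng) and 0.1% BSA. Test compound at final 50, 100, 150, 200, 300, 400, 500 and 600 μM in assay buffer, 30 min at 37 °C. Stopped with 10% SDS plus loading buffer, run on 1% agarose and stained with ethidium bromide (5 μg/ml). IC50 from a nonlinear regression fit, n = 3.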

[8] = target: T2, CYP1A2 (Homo sapiens, UniProt P05177); assay: CYP450 inhibition assay, human liver microsomes; type: in vitro ADME
T2 sequence (P05177 1-516): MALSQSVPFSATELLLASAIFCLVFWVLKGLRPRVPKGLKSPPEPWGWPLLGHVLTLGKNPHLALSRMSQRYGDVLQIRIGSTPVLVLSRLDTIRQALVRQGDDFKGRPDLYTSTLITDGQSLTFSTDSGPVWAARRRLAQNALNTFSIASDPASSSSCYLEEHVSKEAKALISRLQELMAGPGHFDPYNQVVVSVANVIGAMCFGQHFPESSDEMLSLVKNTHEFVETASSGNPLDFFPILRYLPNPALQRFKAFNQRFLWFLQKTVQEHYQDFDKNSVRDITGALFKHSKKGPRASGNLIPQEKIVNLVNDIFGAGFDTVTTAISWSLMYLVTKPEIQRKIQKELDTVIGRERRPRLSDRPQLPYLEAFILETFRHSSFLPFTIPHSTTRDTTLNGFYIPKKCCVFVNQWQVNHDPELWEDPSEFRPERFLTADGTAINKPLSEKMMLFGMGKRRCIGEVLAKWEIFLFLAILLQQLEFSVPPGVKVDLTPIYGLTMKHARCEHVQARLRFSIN

[9] = system: bone marrow; conditions: mice, bone marrow ref 38, 39; cited from earlier work
[10] = dog, 28 days oral treatment ref 16; cited from earlier work
[11] = system: E. granulosus ss PSCs; assay: DNA fragmentation assay in PSCs; type: cell-based; conditions: 50 μM, 24 h
[12] = Tolerability, organ weights and blood parameters, intraperitoneal study; type: in vivo, mice
Outline: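 Microcyst-infected female BALB/c mice were dosed i.p. once daily for 3 days with test compound in saline (14, 28, 57 mg/kg; n = 10) or saline (n = 12). During treatment they were watched for emaciation, hunched back, ruffled coat, appetite and behaviour changes. Two weeks post-treatment, plasma was taken for haematology and biochemistry, and liver, kidneys, thymus and body were weighed.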

[13] = system: Salmonella typhimurium strains; conditions: cited from earlier work
[14] = In vivo pharmacokinetics and tissue distribution; design: species or system mice; conditions: for Kp: male, ICR, mouse, intraperitoneal, 57 mg/kg
Outline: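 Male ICR mice (20–22 g, 3 per time point) received a single 57 mg/kg i.p. dose. Plasma was precipitated with acetonitrile containing internal standards and centrifuged at 2600 g for 10 min at 4 °C. Liver and lung were homogenised in 4 volumes of 100 mM phosphate buffer, pH 7.4, and processed alike. Samples taken 0.25–48 h were measured by LC-MS/MS and analysed non-compartmentally.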

[15] = 28 days oral treatment NOAEL in the dog; conditions: in vivo, 5 mg/kg/day
[16] = dogs, oral 24 mg/kg/day for 30 days ref 20; cited from earlier work
[17] = target: CYP2D6 (Homo sapiens, UniProt P10635); assay: CYP450 inhibition assay, human liver microsomes; type: in vitro ADME
[18] = rat, 28 days oral treatment ref 16; cited from earlier work
[19] = target: CYP2C9 (Homo sapiens, UniProt P11712); assay: CYP450 inhibition assay, human liver microsomes; type: in vitro ADME
[20] = target: CYP3A4 (Homo sapiens, UniProt P08684); assay: CYP450 inhibition assay, human liver microsomes; type: in vitro ADME
[21] = target: CYP2C19 (Homo sapiens, UniProt P33261); assay: CYP450 inhibition assay, human liver microsomes; type: in vitro ADME
[22] = system: E. granulosus ss cysts; assay: Microinjection treatment of cysts; type: in vivo, Echinococcus granulosus sensu stricto
[23] = 28 days oral treatment NOAEL in the rat; conditions: in vivo, 23 mg/kg/day
[24] = system: E. granulosus ss cysts; assay: In vivo efficacy, intraperitoneal administration, secondarily infected mice; design: species or system Echinococcus granulosus sensu stricto
Outline: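 Female BALB/c mice, 6–8 weeks, were infected intraperitoneally with microcysts and randomised at 3 months. Test compound in saline at 14, 28 or 57 mg/kg (n = 10 each), 1.0 ml i.p. once daily for 3 days; saline controls n = 12. Necropsy 2 weeks post-treatment. Cysts were weighed, and viability was scored by morphology: type 1 alive, types 2–3 dead. Kruskal-Wallis test.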

[25] = system: caspase-3; assay: Caspase-3 activity assay in PSCs; type: cell-based, E. granulosus; conditions: 100 µM 24 h, vs vehicle controls
[26] = 0 to 48 h, single 57 mg/kg i.p.

Sequence of CYP2D6 (P10635 whole entry): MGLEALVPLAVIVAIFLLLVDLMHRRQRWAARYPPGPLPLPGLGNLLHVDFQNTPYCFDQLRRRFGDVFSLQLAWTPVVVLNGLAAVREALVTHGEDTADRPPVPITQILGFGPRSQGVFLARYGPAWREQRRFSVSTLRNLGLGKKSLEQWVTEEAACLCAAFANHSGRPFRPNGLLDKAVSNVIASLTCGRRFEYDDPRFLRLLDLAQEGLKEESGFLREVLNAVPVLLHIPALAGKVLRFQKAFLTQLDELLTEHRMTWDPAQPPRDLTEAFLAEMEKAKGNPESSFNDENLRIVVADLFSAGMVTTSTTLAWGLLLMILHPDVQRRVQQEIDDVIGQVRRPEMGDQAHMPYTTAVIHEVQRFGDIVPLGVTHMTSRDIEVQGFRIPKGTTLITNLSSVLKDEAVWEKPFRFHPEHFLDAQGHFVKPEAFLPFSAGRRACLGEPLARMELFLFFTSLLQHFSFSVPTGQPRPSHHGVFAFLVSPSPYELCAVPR
Sequence of CYP2C19 (P33261 whole entry): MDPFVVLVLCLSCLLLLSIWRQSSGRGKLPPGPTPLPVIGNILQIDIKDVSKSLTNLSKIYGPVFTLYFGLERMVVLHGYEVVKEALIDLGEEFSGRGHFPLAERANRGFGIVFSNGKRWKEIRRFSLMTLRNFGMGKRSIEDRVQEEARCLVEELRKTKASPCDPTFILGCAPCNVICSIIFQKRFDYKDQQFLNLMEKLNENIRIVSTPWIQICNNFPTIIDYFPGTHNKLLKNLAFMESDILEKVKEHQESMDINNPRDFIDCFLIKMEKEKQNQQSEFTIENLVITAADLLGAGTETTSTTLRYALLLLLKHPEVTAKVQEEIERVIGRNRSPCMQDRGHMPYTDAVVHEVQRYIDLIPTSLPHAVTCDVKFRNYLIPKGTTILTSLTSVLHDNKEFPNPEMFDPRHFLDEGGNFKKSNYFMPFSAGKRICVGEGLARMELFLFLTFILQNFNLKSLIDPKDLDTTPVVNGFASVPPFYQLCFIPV
Sequence of CYP2C9 (P11712 whole entry): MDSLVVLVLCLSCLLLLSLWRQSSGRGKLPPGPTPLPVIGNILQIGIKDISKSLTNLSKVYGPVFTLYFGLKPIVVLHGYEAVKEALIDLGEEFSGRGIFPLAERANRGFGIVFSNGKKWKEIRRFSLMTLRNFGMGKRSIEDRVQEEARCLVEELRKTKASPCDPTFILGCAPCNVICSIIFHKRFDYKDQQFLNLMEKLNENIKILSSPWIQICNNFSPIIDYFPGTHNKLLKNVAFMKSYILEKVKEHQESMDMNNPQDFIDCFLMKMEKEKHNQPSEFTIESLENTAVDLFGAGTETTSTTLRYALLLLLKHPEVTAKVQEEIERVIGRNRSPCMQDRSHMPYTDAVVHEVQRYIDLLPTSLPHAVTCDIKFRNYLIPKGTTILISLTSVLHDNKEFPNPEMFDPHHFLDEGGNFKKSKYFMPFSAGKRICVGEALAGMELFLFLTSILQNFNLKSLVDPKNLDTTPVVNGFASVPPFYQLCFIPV
Sequence of CYP3A4 (P08684 whole entry): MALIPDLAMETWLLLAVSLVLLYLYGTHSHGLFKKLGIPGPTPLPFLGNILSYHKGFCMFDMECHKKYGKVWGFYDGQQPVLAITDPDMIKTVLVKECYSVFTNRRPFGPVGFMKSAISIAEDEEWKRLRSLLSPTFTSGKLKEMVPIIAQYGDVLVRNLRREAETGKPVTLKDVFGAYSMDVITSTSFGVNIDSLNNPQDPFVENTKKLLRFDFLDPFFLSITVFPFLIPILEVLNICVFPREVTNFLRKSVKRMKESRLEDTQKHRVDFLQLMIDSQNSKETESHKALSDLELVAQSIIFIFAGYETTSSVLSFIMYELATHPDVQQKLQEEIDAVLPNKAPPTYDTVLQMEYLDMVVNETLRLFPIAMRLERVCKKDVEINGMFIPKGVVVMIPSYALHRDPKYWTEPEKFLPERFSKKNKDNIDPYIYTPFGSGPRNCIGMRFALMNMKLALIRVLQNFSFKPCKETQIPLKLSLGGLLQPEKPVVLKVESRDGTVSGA

CCCSc1ccc2nc(NC(=O)OC)[nH]c2c1 [ABZ, albendazole]
body weight ([1]; ABZ 50 mg/kg p.o. 30 days): minor loss of body weight | LC50 [2]: 79.2 ± 3.9 µM | cyst mortality rate ([3]; ABZ 50 mg/kg p.o. q.d. 30 days): 22.2% | cyst weight reduction ([3]; ABZ 50 mg/kg p.o. q.d. 30 days): 48.1% | CE cases that did not respond favorably to treatment [4]: approximately 40% | cyst ultrastructure (TEM) ([5]; ABZ 50 mg/kg, p.o.): did not exhibit obvious ultrastructural changes

COc1ccc2nc3cc(Cl)ccc3c(Nc3cc(CN4CCCC4)c(O)c(CN4CCCC4)c3)c2n1 [PND, pyronaridine]
TUNEL staining (DNA fragmentation) [6]: abundant TdT dUTP nick-end labeling (TUNEL)-positive cells were observed | IC50 [7]: 209.7 ± 1.1 µM | IC50 [8]: > 10 µM | micronucleus frequency [9]: no increase in micronucleus frequency in the bone marrow | no observed adverse effect level (NOAEL) [10]: 5 mg/kg/day | DNA ladder on agarose gel [11]: a clear pattern of DNA fragmentation (DNA ladder) was observed | behaviour and adverse effects ([12]; 14, 28, 57 mg/kg i.p. q.d. 3 days): without obvious adverse effects | liver weight ([12]; high-dosage group (57 mg/kg i.p.), vs control): a minor increase in liver weight | Ames mutagenicity ([13]; strain TA1537 ref 40): evidence of bacterial mutagenicity | Ames mutagenicity ([13]; strains TA100, TA98, TA1535 and TA1538 ref 40): did not induce mutations | average concentration in the liver [14, 26]: 435.7 µmol/kg | average concentration in the lungs [14, 26]: 122.5 µmol/kg | average plasma concentration [14, 26]: 1.5 µM | Kp ([14]; liver/plasma): 290 | Kp ([14]; lungs/plasma): 81.7 | NOAEL at 28 days [15]: 2.7 mg/kg/day | tolerability [16]: well tolerated | body weight ([1]; PND 57 mg/kg p.o. 30 days): minor loss of body weight | IC50 [17]: 1530 nM | LC50 [2]: 49 ± 0.2 µM | cysts killed (mortality rate) ([3]; PND 57 mg/kg p.o. q.d. 30 days): 90.7% | parasite wet weight reduction ([3]; PND 57 mg/kg p.o. q.d. 30 days, vs vehicle control): 42.4% | no observed adverse effect level (NOAEL) [18]: 23 mg/kg/day | IC50 [19]: > 10 µM | IC50 [20]: > 10 µM | IC50 [21]: > 10 µM | cyst counts ([22]; 200 μM microinjected, 35 cysts/mouse transferred, 30 days): 6.4 ± 1.2 | parasite wet weight reduction ([22]; 200 μM microinjected, 30 days post-treatment, vs saline group): 52.3% | cysts killed after microinjection ([22]; microinjection with PND): more than 90% | NOAEL at 28 days [23]: 3.7 mg/kg/day | cyst mortality ([24]; 57 mg/kg i.p. q.d. 3 days): 100% | wet cyst weight reduction ([24]; 57 mg/kg i.p. q.d. 3 days, vs unmedicated mice): 38.7% | growth of cysts ([24]; 14, 28 and 57 mg/kg i.p. q.d. 3 days): successfully suppressed the growth of cysts | cyst ultrastructure (TEM) ([5]; PND 57 mg/kg, both i.p. and p.o.): devastating damage of the cyst tissues | increase in caspase-3 activity [25]: 20 fold
